This is an account of results in ChEMBL document CHEMBL4823260, “From High-Throughput Screening to Target Validation: Benzo[d]isothiazoles as Potent and Selective Agonists of Human Transient Receptor Potential Cation Channel Subfamily M Member 5 Possessing In Vivo Gastrointestinal Prokinetic Activity in Rodents” (J Med Chem, 2021).

In brackets after ≈: the same amount, converted by molar mass.

The target of data set [1] is T1, Transient receptor potential cation channel subfamily M member 5 (Homo sapiens, UniProt Q9NZQ8).
T1 sequence (Q9NZQ8 whole entry): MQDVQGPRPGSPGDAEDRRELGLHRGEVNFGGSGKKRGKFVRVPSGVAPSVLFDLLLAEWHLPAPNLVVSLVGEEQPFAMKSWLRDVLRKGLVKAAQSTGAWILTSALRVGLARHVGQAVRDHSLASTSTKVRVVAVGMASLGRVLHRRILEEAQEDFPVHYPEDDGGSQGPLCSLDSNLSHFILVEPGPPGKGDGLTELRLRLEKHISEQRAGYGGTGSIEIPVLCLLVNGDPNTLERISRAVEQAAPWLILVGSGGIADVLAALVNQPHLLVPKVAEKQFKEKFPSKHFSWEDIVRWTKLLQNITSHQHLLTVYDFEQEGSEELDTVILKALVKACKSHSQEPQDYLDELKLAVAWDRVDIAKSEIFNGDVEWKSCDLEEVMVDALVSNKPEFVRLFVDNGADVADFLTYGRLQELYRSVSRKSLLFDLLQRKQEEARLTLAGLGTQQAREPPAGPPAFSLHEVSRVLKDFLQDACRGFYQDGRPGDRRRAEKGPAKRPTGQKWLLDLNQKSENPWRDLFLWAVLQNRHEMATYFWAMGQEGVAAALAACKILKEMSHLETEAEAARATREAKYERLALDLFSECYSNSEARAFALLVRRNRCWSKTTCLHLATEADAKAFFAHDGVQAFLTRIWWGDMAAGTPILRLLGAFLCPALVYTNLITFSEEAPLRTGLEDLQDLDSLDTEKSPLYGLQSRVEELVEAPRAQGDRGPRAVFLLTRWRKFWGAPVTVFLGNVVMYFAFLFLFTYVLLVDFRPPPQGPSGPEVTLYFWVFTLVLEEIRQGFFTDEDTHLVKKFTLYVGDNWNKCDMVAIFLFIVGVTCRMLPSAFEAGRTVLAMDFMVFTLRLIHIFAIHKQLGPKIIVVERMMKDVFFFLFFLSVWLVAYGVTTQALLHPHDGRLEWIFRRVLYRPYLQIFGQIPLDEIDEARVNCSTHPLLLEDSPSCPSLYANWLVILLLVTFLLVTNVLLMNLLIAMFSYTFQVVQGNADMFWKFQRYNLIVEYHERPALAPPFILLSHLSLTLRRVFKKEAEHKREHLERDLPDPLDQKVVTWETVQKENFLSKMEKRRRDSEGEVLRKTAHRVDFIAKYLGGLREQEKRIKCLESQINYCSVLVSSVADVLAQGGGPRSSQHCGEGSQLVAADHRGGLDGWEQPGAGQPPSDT
Description: Agonist activity at human TRPM5 expressed in CHO-K1 cells maintained at 80 mV final holding potential by syncroPatch assay. Type of data set: cell-based. The procedure, abridged:
(§1)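 SyncroPatch 384 whole-cell recording at rt on CHO-K1 cells stably expressing human or mouse TRPM5. Intracellular solution had 2 mM Na-ATP and 5 μM free Ca2+. Cumulative doses 0.03–31.6 μM in 0.5% DMSO, 150 s each after 180 s vehicle. Current measured at the end of the +80 mV step, normalized to vehicle; pEC50 is the mean of ≥2 independent experiments.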
A general note: Patch clamp records ionic current or voltage across a cell membrane.

Data set [2] deals with T1, Transient receptor potential cation channel subfamily M member 5. Description: Agonist activity at human TRPM5 expressed in CHO-K1 cells maintained at 80 mV final holding potential by QPatch HTX assay. In kind it is cell-based. The procedure, abridged: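 Whole-cell QPatch HTX recording at rt on CHO-K1 cells with stable hTRPM5. Pipette solution HEDTA-buffered to 1 μM free Ca2+, pH 7.2. Cells held at 0 mV; 0.1 Hz protocol with steps to −80/+80 mV and a ramp. Current taken at the end of the first +80 mV step, no leak subtraction. Increase expressed relative to vehicle current (100%).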

Data set [3] in a line: Efflux ratio of apparent permeability across basolateral to apical over apical to basolateral membrane in human Caco-2 cells incubated for 30 mins by LC-MS/MS analysis. Type of data set: ADME, cell-based. A general note: Caco-2 monolayers are a common model of the intestinal barrier.
Data set [4] is described as follows: Intrinsic clearance in mouse liver microsomes assessed per mg protein incubated up to 30 mins in presence of NADPH by LC-MS/MS analysis. Type of data set: ADME, Microsome. To be noted: […].
Data set [5] concerns the target Transient receptor potential cation channel subfamily V member 1 (Homo sapiens, UniProt Q8NER1). Description: Agonist activity at human TRPV1 expressed in CHO cells assessed as increase in capsaicin-induced intracellular calcium level measured after 1 hr by FLIPR assay. In kind it is cell-based. In outline: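 CHO cells stably expressing hTRPV1, plated at 10,000/well 24 h before the assay. Loaded with calcium-6 dye plus 2.5 mM probenecid for 1 h at 37 °C and 1 h at rt. FLIPR dual-addition protocol; agonist potency derived as pEC50.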

Data set [6] deals with Transient receptor potential cation channel subfamily M member 8 (Homo sapiens, UniProt Q7Z2W7). Kind of data set: Agonist activity at human TRPM8 expressed in HEK cells assessed as increase in menthol-induced intracellular calcium level measured after 1 hr by FLIPR assay. In kind it is cell-based. The procedure, abridged: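 HEK cells with stable hTRPM8, 20,000/well on poly-D-lysine plates 24 h ahead. Loaded with calcium-6 dye and 2.5 mM probenecid, 1 h at 37 °C then 1 h at rt. First-addition calcium rise scaled to (−)menthol 100 μM final (100% control); pEC50 derived from the concentration–response. Final DMSO 0.5%; assay at rt.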
(In general: A change in cytosolic calcium serves as a functional read-out for many receptors and channels.)

Data set [7] is described as follows: Solubility of the compound in phospahte-buffered saline buffer at pH 7.4 incubated for 2 hrs by HPLC/UV analysis. In kind it is physicochemical. The conditions noted are these: phosphate-buffered saline.
Data set [8] deals with T2, Transient receptor potential cation channel subfamily M member 5 (Mus musculus, UniProt Q9JJH7).
T2 sequence (Q9JJH7 whole entry): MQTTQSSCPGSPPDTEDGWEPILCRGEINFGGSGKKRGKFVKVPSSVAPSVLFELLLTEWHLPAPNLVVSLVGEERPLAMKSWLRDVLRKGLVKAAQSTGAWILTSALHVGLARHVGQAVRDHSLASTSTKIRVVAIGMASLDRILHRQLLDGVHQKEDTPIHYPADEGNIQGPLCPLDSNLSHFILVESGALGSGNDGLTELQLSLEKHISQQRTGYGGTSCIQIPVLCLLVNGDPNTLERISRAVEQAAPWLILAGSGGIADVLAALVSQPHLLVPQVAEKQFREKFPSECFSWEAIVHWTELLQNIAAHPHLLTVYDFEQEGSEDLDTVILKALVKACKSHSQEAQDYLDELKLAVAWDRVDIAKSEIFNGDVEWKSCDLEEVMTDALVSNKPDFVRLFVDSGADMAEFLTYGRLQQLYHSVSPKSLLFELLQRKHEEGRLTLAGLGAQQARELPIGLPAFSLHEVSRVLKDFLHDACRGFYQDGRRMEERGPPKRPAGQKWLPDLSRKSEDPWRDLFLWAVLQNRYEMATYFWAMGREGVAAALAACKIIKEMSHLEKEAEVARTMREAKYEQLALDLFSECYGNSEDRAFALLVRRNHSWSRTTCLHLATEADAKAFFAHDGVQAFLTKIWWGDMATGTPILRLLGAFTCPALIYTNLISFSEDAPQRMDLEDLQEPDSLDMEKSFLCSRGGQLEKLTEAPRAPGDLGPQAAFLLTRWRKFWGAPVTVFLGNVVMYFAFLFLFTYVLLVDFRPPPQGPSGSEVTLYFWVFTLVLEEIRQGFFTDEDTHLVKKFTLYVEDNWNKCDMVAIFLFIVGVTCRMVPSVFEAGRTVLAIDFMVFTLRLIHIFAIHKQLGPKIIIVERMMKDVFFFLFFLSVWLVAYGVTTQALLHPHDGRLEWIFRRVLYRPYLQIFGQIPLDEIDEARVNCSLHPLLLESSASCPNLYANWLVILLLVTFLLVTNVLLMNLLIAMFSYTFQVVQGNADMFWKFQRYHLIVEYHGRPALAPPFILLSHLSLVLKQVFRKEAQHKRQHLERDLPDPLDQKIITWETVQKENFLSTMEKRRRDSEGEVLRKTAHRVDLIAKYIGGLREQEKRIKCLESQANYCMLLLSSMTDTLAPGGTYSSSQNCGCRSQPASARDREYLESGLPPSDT
Kind of data set: Agonist activity at mouse TRPM5 expressed in CHO-K1 cells maintained at 80 mV final holding potential by syncroPatch assay. In kind it is cell-based. The procedure, abridged: as §1

The target in data set [9] is Transient receptor potential cation channel subfamily M member 4 (Homo sapiens, UniProt Q8TD43). Kind of data set: Agonist activity at human TRPM4 expressed in CHO cells assessed as change in membrane potential by FLIPR assay.
The nature of data set [10]: Apparent permeability across apical to basolateral membrane in human Caco-2 cells incubated for 30 mins by LC-MS/MS analysis. In kind it is ADME, cell-based.
The target of data set [11] is Transient receptor potential cation channel subfamily V member 4 (Homo sapiens, UniProt Q9HBA0). Kind of data set: Agonist activity at human TRPV4 expressed in HEK cells assessed as increase in GSK1016790A-induced intracellular calcium level measured after 1 hr by FLIPR assay. Type of data set: cell-based.
Data set [12] in a line: Intrinsic clearance in human liver microsomes assessed per mg protein incubated up to 30 mins in presence of NADPH by LC-MS/MS analysis. Type of data set: ADME, Microsome. To be noted: […].
Data set [13] deals with Transient receptor potential cation channel subfamily A member 1 (Homo sapiens, UniProt O75762). Description: Agonist activity at human TRPA1 expressed in HEK cells assessed as increase in menthol-induced intracellular calcium level incubated for 2 hrs by FLIPR assay. Type of data set: cell-based. In outline:
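HEK cells stably expressing hTRPA1, plated at 20,000/well 24 h ahead, loaded with calcium-6 dye plus 2.5 mM probenecid for 2 h at 37 °C. First FLIPR addition: 11-point 1:3 concentration series, read for 5 min, scaled to (−)menthol 1 mM final (100% control); pEC50 fitted. Final DMSO 0.5%; run at 37 °C.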

Sequence of Transient receptor potential cation channel subfamily V member 4 (Q9HBA0 whole entry): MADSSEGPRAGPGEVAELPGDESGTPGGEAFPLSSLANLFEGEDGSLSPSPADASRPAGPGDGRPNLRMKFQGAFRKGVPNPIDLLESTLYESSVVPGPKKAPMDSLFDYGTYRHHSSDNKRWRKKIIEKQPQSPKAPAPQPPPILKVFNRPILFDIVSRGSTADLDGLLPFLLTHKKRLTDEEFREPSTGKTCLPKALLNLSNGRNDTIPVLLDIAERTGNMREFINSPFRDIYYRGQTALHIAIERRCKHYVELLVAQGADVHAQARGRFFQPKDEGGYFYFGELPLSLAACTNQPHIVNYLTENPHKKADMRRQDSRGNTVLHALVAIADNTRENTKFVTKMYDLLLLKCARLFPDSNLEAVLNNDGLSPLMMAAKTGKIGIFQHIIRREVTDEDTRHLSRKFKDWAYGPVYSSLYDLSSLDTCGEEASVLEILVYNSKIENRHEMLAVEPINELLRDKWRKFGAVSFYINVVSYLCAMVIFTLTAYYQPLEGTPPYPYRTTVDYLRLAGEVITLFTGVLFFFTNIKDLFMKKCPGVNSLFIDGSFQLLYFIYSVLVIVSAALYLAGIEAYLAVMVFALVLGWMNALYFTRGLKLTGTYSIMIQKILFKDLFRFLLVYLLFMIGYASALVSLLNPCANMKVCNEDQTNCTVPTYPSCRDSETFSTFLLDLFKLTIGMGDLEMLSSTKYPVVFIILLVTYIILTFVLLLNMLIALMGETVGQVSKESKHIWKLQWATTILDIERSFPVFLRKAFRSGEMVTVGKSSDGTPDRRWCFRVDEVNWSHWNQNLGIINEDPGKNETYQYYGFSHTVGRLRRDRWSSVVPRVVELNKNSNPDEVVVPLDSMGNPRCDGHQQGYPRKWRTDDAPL
Sequence of Transient receptor potential cation channel subfamily A member 1 (O75762 whole entry): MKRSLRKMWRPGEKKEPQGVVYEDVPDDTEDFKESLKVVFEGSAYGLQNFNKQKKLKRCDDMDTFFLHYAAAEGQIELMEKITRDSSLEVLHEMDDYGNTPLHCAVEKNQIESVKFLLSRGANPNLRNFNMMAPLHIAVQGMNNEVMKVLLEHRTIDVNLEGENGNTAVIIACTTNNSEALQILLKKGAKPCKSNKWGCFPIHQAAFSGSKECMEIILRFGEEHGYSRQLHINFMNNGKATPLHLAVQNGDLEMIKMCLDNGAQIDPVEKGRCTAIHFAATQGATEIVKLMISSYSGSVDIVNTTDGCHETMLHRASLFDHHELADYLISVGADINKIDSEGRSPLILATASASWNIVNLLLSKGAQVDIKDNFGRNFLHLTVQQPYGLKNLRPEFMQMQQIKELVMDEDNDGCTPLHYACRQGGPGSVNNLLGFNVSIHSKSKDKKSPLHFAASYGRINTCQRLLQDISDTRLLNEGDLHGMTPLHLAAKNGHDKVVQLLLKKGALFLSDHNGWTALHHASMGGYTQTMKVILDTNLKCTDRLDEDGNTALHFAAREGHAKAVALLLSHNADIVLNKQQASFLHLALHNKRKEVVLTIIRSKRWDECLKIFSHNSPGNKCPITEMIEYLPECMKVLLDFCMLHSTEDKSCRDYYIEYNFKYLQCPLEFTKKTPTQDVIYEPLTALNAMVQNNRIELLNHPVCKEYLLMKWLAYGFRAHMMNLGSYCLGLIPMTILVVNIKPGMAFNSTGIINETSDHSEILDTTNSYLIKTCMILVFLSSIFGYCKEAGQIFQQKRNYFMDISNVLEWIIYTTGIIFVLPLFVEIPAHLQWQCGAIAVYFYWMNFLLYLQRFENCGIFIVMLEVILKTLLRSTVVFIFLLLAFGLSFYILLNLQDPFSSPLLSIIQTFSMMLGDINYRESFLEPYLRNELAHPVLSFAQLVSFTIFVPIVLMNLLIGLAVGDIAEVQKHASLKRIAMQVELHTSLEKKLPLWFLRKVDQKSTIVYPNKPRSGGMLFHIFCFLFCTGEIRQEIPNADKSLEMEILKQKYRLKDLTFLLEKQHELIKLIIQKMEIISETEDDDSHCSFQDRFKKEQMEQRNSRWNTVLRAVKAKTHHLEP
Sequence of Transient receptor potential cation channel subfamily M member 4 (Q8TD43 whole entry): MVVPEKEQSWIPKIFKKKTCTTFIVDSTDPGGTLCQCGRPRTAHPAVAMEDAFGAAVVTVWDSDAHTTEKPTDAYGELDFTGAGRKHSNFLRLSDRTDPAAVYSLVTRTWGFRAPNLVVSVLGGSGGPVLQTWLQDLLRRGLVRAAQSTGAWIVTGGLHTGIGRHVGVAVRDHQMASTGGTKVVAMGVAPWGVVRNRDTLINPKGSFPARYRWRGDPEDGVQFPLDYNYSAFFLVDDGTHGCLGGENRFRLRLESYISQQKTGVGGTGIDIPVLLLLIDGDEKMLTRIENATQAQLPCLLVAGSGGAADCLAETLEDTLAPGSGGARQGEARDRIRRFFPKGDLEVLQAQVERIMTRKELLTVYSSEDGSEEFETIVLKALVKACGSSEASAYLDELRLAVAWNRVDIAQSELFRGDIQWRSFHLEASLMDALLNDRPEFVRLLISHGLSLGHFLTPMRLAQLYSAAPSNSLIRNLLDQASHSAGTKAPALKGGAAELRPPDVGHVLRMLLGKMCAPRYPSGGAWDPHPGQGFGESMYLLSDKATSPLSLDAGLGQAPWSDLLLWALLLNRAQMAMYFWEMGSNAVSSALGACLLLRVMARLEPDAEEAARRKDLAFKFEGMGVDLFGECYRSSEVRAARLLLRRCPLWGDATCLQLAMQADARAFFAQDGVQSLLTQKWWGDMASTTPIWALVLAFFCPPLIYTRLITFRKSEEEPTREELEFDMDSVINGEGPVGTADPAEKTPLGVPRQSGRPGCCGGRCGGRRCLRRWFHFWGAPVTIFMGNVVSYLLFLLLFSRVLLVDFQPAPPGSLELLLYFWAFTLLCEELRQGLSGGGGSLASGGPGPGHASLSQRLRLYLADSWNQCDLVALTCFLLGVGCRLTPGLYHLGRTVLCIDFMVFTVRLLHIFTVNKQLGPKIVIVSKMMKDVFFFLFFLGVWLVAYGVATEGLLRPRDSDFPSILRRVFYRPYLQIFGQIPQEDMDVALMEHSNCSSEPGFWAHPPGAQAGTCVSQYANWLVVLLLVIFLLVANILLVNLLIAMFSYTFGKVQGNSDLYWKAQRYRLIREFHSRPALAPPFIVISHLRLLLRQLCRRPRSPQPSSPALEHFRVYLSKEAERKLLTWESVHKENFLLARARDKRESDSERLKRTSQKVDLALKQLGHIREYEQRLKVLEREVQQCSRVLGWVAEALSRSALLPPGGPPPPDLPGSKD
Sequence of Transient receptor potential cation channel subfamily M member 8 (Q7Z2W7 whole entry): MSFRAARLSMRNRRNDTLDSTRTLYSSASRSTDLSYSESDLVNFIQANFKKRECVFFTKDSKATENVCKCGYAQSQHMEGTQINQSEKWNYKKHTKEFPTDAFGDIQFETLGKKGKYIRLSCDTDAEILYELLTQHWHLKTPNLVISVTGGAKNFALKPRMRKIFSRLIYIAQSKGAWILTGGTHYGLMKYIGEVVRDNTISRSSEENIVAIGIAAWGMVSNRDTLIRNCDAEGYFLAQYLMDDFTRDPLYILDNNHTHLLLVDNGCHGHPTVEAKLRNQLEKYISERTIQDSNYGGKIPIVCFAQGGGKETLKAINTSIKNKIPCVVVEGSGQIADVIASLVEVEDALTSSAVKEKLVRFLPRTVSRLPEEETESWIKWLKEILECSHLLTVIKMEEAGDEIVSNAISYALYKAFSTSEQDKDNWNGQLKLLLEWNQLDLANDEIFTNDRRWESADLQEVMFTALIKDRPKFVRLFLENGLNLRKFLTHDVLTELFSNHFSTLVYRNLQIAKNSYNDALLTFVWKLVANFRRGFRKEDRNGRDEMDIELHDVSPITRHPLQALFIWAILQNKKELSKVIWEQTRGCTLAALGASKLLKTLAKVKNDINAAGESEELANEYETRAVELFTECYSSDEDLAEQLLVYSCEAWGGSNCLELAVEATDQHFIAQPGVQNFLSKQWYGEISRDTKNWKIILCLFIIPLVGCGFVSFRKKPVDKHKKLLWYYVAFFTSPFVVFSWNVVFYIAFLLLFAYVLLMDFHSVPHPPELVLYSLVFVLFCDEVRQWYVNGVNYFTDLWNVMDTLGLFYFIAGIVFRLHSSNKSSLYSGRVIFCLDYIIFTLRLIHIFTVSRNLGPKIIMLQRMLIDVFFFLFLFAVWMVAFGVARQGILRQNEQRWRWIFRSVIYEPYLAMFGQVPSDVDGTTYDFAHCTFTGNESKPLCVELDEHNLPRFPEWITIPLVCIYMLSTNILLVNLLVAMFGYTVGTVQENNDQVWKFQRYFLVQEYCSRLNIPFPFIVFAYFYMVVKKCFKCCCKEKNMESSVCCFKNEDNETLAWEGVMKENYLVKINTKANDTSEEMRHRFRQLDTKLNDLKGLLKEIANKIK

One may read the EC50 as the concentration needed to bring the measured effect to its halfway point. Take `Cn1c(Cl)cnc1CNc1ccc(Cl)cc1F`: the EC50 in [1] is 4.68 µM; in data set [2], 6.03 µM.

Usually efflux ratio stands for the permeability from basolateral to apical divided by that in the opposite direction, in the common usage. Usually solubility stands for how much of the substance goes into solution per volume. Low values mean a poorly soluble substance, high ones a readily soluble substance. By Papp A→B is commonly meant the apparent permeability from the apical to the basolateral side of a cell layer. `Cn1c(Cl)cnc1CNc1ccc2sncc2c1`: the efflux ratio at 0.5 h in [3] was 1.03. The microsomal CLint in [4] is 446 µL/min/mg; in data set [12], 109 µL/min/mg. Besides, the EC50 is 0.331 µM in data set [1]; over 15.8 µM in [5]; over 15.8 µM in [6]; 0.316 µM in data set [8]; over 63.1 µM in data set [9]; over 15.8 µM in data set [11]. Besides, in [13], the concentration giving a half-maximal response (EC50) was over 15.8 µM. In [7], this compound came in with a solubility at 2 h of 215 µM (≈ 59.9 µg/mL). In data set [10], the Papp A→B at 0.5 h came out at 21.9 ×10⁻⁶ cm/s.
